From ChEMBL document CHEMBL4680134, “Structural optimization of natural product nordihydroguaretic acid to discover novel analogues as AcrB inhibitors” (Eur J Med Chem, 2020)
Calls of active or inactive are those of the source. The rule behind the calls is not given here.

Columns and labels:
[1] = target: T1, Multidrug efflux pump subunit AcrB (Escherichia coli (strain K12)) (UniProt P31224); assay: Inhibition of AcrB in Escherichia coli BW25113 assessed as potentiation of levofloxacin induced antibacterial activity by measuring fold change in levofloxacin MIC at 32 ug/ml measured after 18 hrs by checkerboard titration method relative to levofloxacin alone; settings: dose 32.0 µg/ml
T1 sequence (whole entry): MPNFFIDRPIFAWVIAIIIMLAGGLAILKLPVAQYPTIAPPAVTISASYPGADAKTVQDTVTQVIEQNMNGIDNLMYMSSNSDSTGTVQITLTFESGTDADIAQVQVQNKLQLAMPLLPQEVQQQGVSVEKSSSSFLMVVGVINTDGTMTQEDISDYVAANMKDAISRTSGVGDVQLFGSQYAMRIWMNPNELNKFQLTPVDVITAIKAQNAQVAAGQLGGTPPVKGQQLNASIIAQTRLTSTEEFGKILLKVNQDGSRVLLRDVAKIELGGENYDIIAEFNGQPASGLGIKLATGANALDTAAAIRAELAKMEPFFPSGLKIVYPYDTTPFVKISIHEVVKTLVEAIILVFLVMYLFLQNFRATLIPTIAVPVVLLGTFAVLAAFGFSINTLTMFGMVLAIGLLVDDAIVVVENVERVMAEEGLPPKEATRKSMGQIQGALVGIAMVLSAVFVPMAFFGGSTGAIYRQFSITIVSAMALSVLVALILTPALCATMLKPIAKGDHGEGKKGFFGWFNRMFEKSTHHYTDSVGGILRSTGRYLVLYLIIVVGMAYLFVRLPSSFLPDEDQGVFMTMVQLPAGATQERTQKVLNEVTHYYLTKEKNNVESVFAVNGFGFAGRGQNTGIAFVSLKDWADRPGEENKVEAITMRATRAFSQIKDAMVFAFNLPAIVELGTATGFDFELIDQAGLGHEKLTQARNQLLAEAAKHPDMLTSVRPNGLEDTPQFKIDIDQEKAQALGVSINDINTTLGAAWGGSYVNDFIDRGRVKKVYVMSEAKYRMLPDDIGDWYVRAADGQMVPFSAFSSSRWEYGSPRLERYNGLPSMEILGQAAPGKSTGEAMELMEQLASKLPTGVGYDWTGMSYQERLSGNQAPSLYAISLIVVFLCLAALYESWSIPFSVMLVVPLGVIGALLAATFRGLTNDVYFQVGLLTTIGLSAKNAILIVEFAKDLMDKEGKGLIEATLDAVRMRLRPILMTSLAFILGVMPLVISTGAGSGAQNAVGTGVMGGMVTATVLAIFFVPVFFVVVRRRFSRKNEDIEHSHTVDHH

Cell membrane [2] = assay: Induction of inner membrane permeabilization in CCCP treated wild type Escherichia coli BW25113 at 64 ug/ml measured after 10 mins by Di0C2(3) probe based fluorimetric method; settings: escherichia coli bw25113, 10 min, dose 64 µg/ml
Method in brief: (§1)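 Cells left untreated or exposed to compound at 8-256 µg/mL for 10 min, then DiOC2(3) added and fluorescence followed to plateau. Cells re-energized with 0.5% glucose; membrane potential build-up read as fluorescence rise to plateau, then dissipated with CCCP.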

[3] = target: T1, Multidrug efflux pump subunit AcrB (Escherichia coli (strain K12)); assay: Inhibition of AcrB in Escherichia coli BW25113 assessed as potentiation of erythromycin induced antibacterial activity by measuring fold change in erythromycin MIC at 128 ug/ml measured after 18 hrs by checkerboard titration method relative to erythromycin alone; settings: dose 128.0 µg/ml
[4] = target: T1, Multidrug efflux pump subunit AcrB (Escherichia coli (strain K12)); assay: Inhibition of AcrB in Escherichia coli BW25113 assessed as potentiation of chloramphenicol induced antibacterial activity by measuring fold change in chloramphenicol MIC at 128 ug/ml measured after 18 hrs by checkerboard titration method relative to chloramphenicol alone; settings: dose 128.0 µg/ml
[5] = target: T1, Multidrug efflux pump subunit AcrB (Escherichia coli (strain K12)); assay: Inhibition of AcrB in Escherichia coli BW25113 assessed as potentiation of tetraphenylphosphonium induced antibacterial activity by measuring fold change in tetraphenylphosphonium MIC at 128 ug/ml measured after 18 hrs by checkerboard titration method relative to tetraphenylphosphonium alone; settings: dose 128.0 µg/ml
Cell membrane [6] = assay: Induction of outer membrane permeabilization in wild type Escherichia coli BW25113 assessed as increase in nitrocefin hydrolysis at 256 ug/ml by spectrophotometry analysis; settings: dose 256 µg/ml
Method in brief: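 Outer-membrane permeability: intact E. coli treated with 10 µM CCCP to block nitrocefin efflux, then exposed to compound. Nitrocefin hydrolysis by periplasmic β-lactamase followed as increasing absorbance at 490 nm over time. Polymyxin B as permeabilizer control, untreated cells as baseline. Duplicate experiments on different days.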

[7] = target: T1, Multidrug efflux pump subunit AcrB (Escherichia coli (strain K12)); assay: Inhibition of AcrB in Escherichia coli BW25113 assessed as potentiation of tetraphenylphosphonium induced antibacterial activity by measuring tetraphenylphosphonium MIC at 256 ug/ml measured after 18 hrs by checkerboard titration method (reference value: 1024 ug/ml); settings: dose 256.0 µg/ml
[8] = target: T1, Multidrug efflux pump subunit AcrB (Escherichia coli (strain K12)); assay: Inhibition of AcrB in Escherichia coli BW25113 assessed as potentiation of levofloxacin induced antibacterial activity by measuring levofloxacin MIC at 256 ug/ml measured after 18 hrs by checkerboard titration method (reference value: 0.06 ug/ml); settings: dose 256.0 µg/ml
[9] = target: T1, Multidrug efflux pump subunit AcrB (Escherichia coli (strain K12)); assay: Inhibition of AcrB in Escherichia coli BW25113 assessed as potentiation of erythromycin induced antibacterial activity by measuring erythromycin MIC at 256 ug/ml measured after 18 hrs by checkerboard titration method (reference value: 64 ug/ml); settings: dose 256.0 µg/ml
[10] = target: T1, Multidrug efflux pump subunit AcrB (Escherichia coli (strain K12)); assay: Inhibition of AcrB in Escherichia coli BW25113 assessed as potentiation of chloramphenicol induced antibacterial activity by measuring chloramphenicol MIC at 256 ug/ml measured after 18 hrs by checkerboard titration method (reference value: 8 ug/ml); settings: dose 256.0 µg/ml
[11] = Growth inhibition of Escherichia coli harboring AcrB deletion mutant at higher concentration after 18 hrs by broth microdilution assay
Method in brief: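 MIC determined by 96-well broth microdilution in E. coli BW25113 expressing AcrB ((+)AcrB) and an isogenic acrB-deleted strain ((-)AcrB). Used to set the compound concentrations for synergy testing that produce no direct antibacterial effect.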

[12] = target: T1, Multidrug efflux pump subunit AcrB (Escherichia coli (strain K12)); assay: Inhibition of AcrB in Escherichia coli BW25113 assessed as reduction in glucose-induced nile red efflux at 100 to 200 uM preincubated for 15 mins followed by nile red addition and incubated for 3 hrs in shaker in presence of CCCP by fluorimetric analysis; settings: dose 100-200 µM, time 195.0 min
Method in brief: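 Whole-cell efflux: wild-type and ΔAcrB cells preloaded with Nile Red, with or without compound, before fluorescence readings. Efflux triggered at 100 s with 0.2% glucose and followed by fluorometry. The ΔAcrB strain marks maximal accumulation. Triplicate experiments with different cell batches.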

Cell membrane [13] = assay: Induction of inner membrane permeabilization in CCCP treated wild type Escherichia coli BW25113 at 128 ug/ml measured after 10 mins by Di0C2(3) probe based fluorimetric method; settings: escherichia coli bw25113, 10 min, dose 128 µg/ml; method in brief: as §1
[14] = target: T1, Multidrug efflux pump subunit AcrB (Escherichia coli (strain K12)); assay: Inhibition of AcrB in Escherichia coli BW25113 assessed as potentiation of chloramphenicol induced antibacterial activity by measuring fold change in chloramphenicol MIC at 256 ug/ml measured after 18 hrs by checkerboard titration method relative to chloramphenicol alone; settings: dose 256.0 µg/ml

Compound | MIC [7] [µg/mL] | MIC [8] [µg/mL] | MIC [9] [µg/mL] | MIC [10] [µg/mL] | other results
O=C(NCCc1ccc(O)c(O)c1)c1cc(O)c(O)c(O)c1 | – | – | – | – | fold change (FC) [1]: 2; Activity (Cell membrane [2]): Non-Toxic; fold change (FC) [3]: 4; fold change (FC) [4]: 4; fold change (FC) [5]: 4
Oc1ccc(CCCc2ccc(O)c(O)c2)cc1O | 512 | 0.06 | 32 | 8 | Activity (Cell membrane [6]): Non-Toxic
Nc1ccc(C(=O)NCCc2ccc(O)c(O)c2)cc1 | – | – | – | – | fold change (FC) [3]: 4; fold change (FC) [4]: 4
Cc1ccc(C(=O)NCCc2ccc(O)c(O)c2)cc1 | – | – | – | – | growth inhibition (GI) [11]: Toxic
C[C@H](Cc1ccc(O)c(O)c1)[C@@H](C)Cc1ccc(O)c(O)c1 [MASOPROCOL] | 64 | 0.03 | 32 | 2 | Activity (Cell membrane [6]): Toxic
O=C(NCCc1ccc(O)c(O)c1)c1ccc(O)c(O)c1 | – | – | – | – | Activity (Cell membrane [6]): Non-Toxic; Activity (Cell membrane [2]): Non-Toxic; inhibition [12]: Active
Oc1ccc(CCCCCCCc2ccc(O)c(O)c2)cc1O | 512 | 0.06 | 64 | 8 | Activity (Cell membrane [2]): Non-Toxic; inhibition [12]: Active
Oc1ccc(CCCCCCc2ccc(O)c(O)c2)cc1O | 512 | 0.06 | 64 | 8 | –
O=C(NCCc1ccc(O)c(O)c1)c1ccccc1O | – | – | – | – | fold change (FC) [1]: 2; Activity (Cell membrane [6]): Non-Toxic
Oc1ccc(CCCCc2ccc(Br)cc2)cc1O | 512 | 0.06 | 64 | 8 | –
Nc1cc(N)cc(C(=O)NCCc2ccc(O)c(O)c2)c1 | – | – | – | – | Activity (Cell membrane [2]): Non-Toxic; inhibition [12]: Active
Oc1ccc(CCCCc2ccc(Cl)cc2)cc1O | 512 | 0.06 | 64 | 16 | –
Oc1ccc(CCCCc2ccccc2O)cc1O | 512 | 0.06 | 32 | 4 | Activity (Cell membrane [13]): Toxic
Oc1ccc(CCCCCc2ccc(O)c(O)c2)cc1O | 32 | 0.06 | 64 | 8 | growth inhibition (GI) [11]: Toxic; Activity (Cell membrane [13]): Toxic; inhibition [12]: Active
Oc1ccc(CCCCc2ccc(O)c(O)c2)cc1O | 512 | 0.06 | 32 | 4 | –
Oc1ccc(CCCCc2cc3cccc4ccc5cccc2c5c43)cc1O | 256 | 0.06 | 32 | 4 | –
Oc1ccc(CCCCc2cc(O)c(O)c(O)c2)cc1O | 256 | 0.06 | 32 | 1 | Activity (Cell membrane [6]): Non-Toxic; fold change (FC) [14]: 8; Activity (Cell membrane [13]): Non-Toxic
